The source made the active and inactive calls. No cut-off for these calls is given here.
Experiments:
[1] = biological target: T1, Ferroportin (Homo sapiens, UniProt Q9NP59); assay: Induction of human ferroportin degradation expressed in HEK293 cells after 24 hrs by flow cytometry; assay type: cell-based
T1 sequence (Q9NP59 whole entry): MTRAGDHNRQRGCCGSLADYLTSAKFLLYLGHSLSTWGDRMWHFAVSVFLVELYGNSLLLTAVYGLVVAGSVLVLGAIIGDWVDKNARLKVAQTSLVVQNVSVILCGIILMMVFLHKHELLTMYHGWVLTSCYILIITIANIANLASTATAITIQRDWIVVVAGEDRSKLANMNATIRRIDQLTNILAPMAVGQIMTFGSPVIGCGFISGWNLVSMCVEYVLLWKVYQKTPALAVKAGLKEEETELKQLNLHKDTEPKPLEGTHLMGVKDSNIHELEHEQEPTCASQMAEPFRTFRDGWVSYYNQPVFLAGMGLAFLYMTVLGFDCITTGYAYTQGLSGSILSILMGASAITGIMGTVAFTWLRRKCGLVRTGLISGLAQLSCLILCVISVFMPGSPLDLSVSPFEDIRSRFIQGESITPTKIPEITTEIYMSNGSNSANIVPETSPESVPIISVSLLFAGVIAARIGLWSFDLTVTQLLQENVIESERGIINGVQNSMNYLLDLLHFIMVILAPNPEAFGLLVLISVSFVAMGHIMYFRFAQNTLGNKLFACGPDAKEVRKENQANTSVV
Outline: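 HEK293:TREX-Fpn-GFP cells (human ferroportin-GFP under a doxycycline-inducible promoter) plated on poly-D-lysine with 20 μM FAC. Fpn induced with 500 ng/mL doxycycline for 24 h, then washed off. Peptide exposure 24 h. Green fluorescence read by flow cytometry, gated against uninduced cells; induced untreated cells are the positive control.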

[2] = test system: Mus musculus; assay: Induction of human ferroportin degradationin C57BL/6 mouse assessed as decrease in serum iron at 50 to 100 nmol, ip measured after 6 to 24 hrs by colorimetric assay; assay type: functional, organism-based
Outline: (§1)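 Mice dosed intraperitoneally with 50 or 100 nmoles peptide in 100 μL PBS; controls received 100 μL PBS. Killed at 6, 24 or 48 h. Serum from cardiac-puncture blood. Iron measured by microplate colorimetric assay on 50 μL serum. Result is % decrease versus mean serum iron of PBS-injected mice.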

[3] = test system: Mus musculus; assay: Induction of human ferroportin degradationin C57BL/6 mouse assessed as decrease in serum iron at 50 to 100 nmol, ip measured after 48 hrs by colorimetric assay; assay type: functional, organism-based; outline: as §1
[4] = Stability of the compound in DMSO at room temperature after 30 days by LC/MS/MS analysis; assay type: physicochemical; details: read-out: Stability
Outline: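 Compound kept as a 10 mM DMSO solution at room temperature for 30 days. Remaining intact compound (decomposition or sulfide oxidation) measured by LC/MS/MS.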

Compound	EC50 [1]	further results
CCCCCCCCCCCCCCCCNC(=O)CN(CC(N)=O)C(=O)CCCCCNC(=O)[C@H](Cc1ccccc1)NC(=O)[C@H](CCCNC(=N)N)NC(=O)[C@H](CS/C(=C\P(=O)(OCC)OCC)P(=O)(OCC)OCC)NC(=O)[C@H](CCCNC(=N)N)NC(=O)C[C@@H]1CCCN1C(=O)[C@@H](NC(=O)[C@H](Cc1cnc[nH]1)NC(=O)[C@@H](NC(=O)CNC(=O)CO)[C@@H](C)O)C(c1ccccc1)c1ccccc1	1.1 nM	Activity [2]: Active; Activity [3]: inactive; remaining at 720 h [4]: 99.5%
CCCCCCCCCCCCCCCCNC(=O)CN(CC(N)=O)C(=O)CCCCCNC(=O)[C@H](Cc1ccccc1)NC(=O)[C@H](CCCNC(=N)N)NC(=O)[C@H](CS/C=C\C(=O)O)NC(=O)[C@H](CCCNC(=N)N)NC(=O)C[C@@H]1CCCN1C(=O)[C@@H](NC(=O)[C@H](Cc1cnc[nH]1)NC(=O)[C@@H](NC(=O)CNC(=O)CO)[C@@H](C)O)C(c1ccccc1)c1ccccc1	218 nM	–
CCCCCCCCCCCCCCCCNC(=O)CN(CC(N)=O)C(=O)CCCCCNC(=O)[C@H](Cc1ccccc1)NC(=O)[C@H](CCCNC(=N)N)NC(=O)[C@H](CS/C(=C\C(=O)OC(C)(C)C)C(=O)OC(C)(C)C)NC(=O)[C@H](CCCNC(=N)N)NC(=O)C[C@@H]1CCCN1C(=O)[C@@H](NC(=O)[C@H](Cc1cnc[nH]1)NC(=O)[C@@H](NC(=O)CNC(=O)CO)[C@@H](C)O)C(c1ccccc1)c1ccccc1	6.3 nM	–

The next lines start with results.

EC50 [1]	Compound	further results
12.6 nM	CCCCCCCCCCCCCCCCNC(=O)CN(CC(N)=O)C(=O)CCCCCNC(=O)[C@H](Cc1ccccc1)NC(=O)[C@H](CCCNC(=N)N)NC(=O)[C@H](CS/C(=C\C(=O)OC)C(=O)OC)NC(=O)[C@H](CCCNC(=N)N)NC(=O)C[C@@H]1CCCN1C(=O)[C@@H](NC(=O)[C@H](Cc1cnc[nH]1)NC(=O)[C@@H](NC(=O)CNC(=O)CO)[C@@H](C)O)C(c1ccccc1)c1ccccc1	–
10.4 nM	CCCCCCCCCCCCCCCCNC(=O)CN(CC(N)=O)C(=O)CCCCCNC(=O)[C@H](Cc1ccccc1)NC(=O)[C@H](CCCNC(=N)N)NC(=O)[C@H](CS/C(=C\C(=O)OCC)C(=O)OCC)NC(=O)[C@H](CCCNC(=N)N)NC(=O)C[C@@H]1CCCN1C(=O)[C@@H](NC(=O)[C@H](Cc1cnc[nH]1)NC(=O)[C@@H](NC(=O)CNC(=O)CO)[C@@H](C)O)C(c1ccccc1)c1ccccc1	–
10 nM	CCCCCCCCCCCCCCCCNC(=O)CN(CC(N)=O)C(=O)CCCCCNC(=O)[C@H](Cc1ccccc1)NC(=O)[C@H](CCCNC(=N)N)NC(=O)[C@H](CS/C(=C\S(=O)(=O)C(C)(C)C)S(=O)(=O)C(C)(C)C)NC(=O)[C@H](CCCNC(=N)N)NC(=O)C[C@@H]1CCCN1C(=O)[C@@H](NC(=O)[C@H](Cc1cnc[nH]1)NC(=O)[C@@H](NC(=O)CNC(=O)CO)[C@@H](C)O)C(c1ccccc1)c1ccccc1	–
34 nM	CCCCCCCCCCCCCCCCNC(=O)CN(CC(N)=O)C(=O)CCCCCNC(=O)[C@H](Cc1ccccc1)NC(=O)[C@H](CCCNC(=N)N)NC(=O)[C@H](CS/C(=C\S(N)(=O)=O)c1ccccc1)NC(=O)[C@H](CCCNC(=N)N)NC(=O)C[C@@H]1CCCN1C(=O)[C@@H](NC(=O)[C@H](Cc1cnc[nH]1)NC(=O)[C@@H](NC(=O)CNC(=O)CO)[C@@H](C)O)C(c1ccccc1)c1ccccc1	–
8.4 nM	CCCCCCCCCCCCCCCCNC(=O)CN(CC(N)=O)C(=O)CCCCCNC(=O)[C@H](Cc1ccccc1)NC(=O)[C@H](CCCNC(=N)N)NC(=O)[C@H](CS/C(=C\C(N)=O)C(N)=O)NC(=O)[C@H](CCCNC(=N)N)NC(=O)C[C@@H]1CCCN1C(=O)[C@@H](NC(=O)[C@H](Cc1cnc[nH]1)NC(=O)[C@@H](NC(=O)CNC(=O)CO)[C@@H](C)O)C(c1ccccc1)c1ccccc1	–

Source: ChEMBL document CHEMBL3392955, “Thiol-derivatized minihepcidins retain biological activity” (Bioorg Med Chem Lett, 2015)
